Measurements published in ChEMBL document CHEMBL4765229, “Synthesis and Biological Evaluation of N-[2-(4-Hydroxyphenylamino)-pyridin-3-yl]-4-methoxy-benzenesulfonamide (ABT-751) Tricyclic Analogues as Antimitotic and Antivascular Agents with Potent in Vivo Antitumor Activity” (J Med Chem, 2016).
The source made the active and inactive calls. No cut-off for these calls is given here.

Columns and labels:
SK-MEL-28 = assay: Inhibition of microtubule reorganization in human SK-MEL-28 cells assessed as appearance of spherical configuration at 1 uM incubated for 6 hrs by Alexa Fluor 488/Hoechst dye based fluorescence microscopic analysis; format: cell-based
How it was run: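 SK-Mel28 cells were grown on poly-L-lysine chamber slides (about 2.5 x 10^4 cells/well) in complete RPMI with 10% FBS and exposed to 1 µM or vehicle for 6 h. Cells were acetone-fixed, Triton-X-100 permeabilized and blocked. They were stained with anti-β-tubulin (TUB2.1, 2 μg/mL) plus Alexa Fluor 488 secondary, with Hoechst for nuclei, then viewed at 40× by fluorescence microscopy.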

B16-F10 = assay: Anti-angiogenesis activity in mouse B16-F10 cells xenografted in C57BL/6 mouse assessed as reduction in microvessel number at 5 mg/kg, […] by immunohistochemistry; format: functional; set-up: scale not given: the % may be the effect or the level left

## COc1ccc(CCN2CC=Cn3c2nc2ccccc2c3=O)cc1
SK-MEL-28
  inhibition: Active
B16-F10
  Activity: 60%
